Consider 23 molecules from ChEMBL document CHEMBL1121566, “Synthesis and aldose reductase inhibitory activity of 7-sulfamoylxanthone-2-carboxylic acids” (J Med Chem, 1980).

Activity calls are given as the source filed them. The rule behind the calls is not given here.

In experiment [1] the target is Aldo-keto reductase family 1 member B1 (Oryctolagus cuniculus) (UniProt P15122). The experiment in a line: Antiallergic agent with Aldose reductase Inhibitory Activity at 10E-5 M concentration. A digest of the protocol:
(§1)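 Enzyme was from frozen rabbit lenses, homogenized in water and spun at 10000g. The 50–75% ammonium sulfate fraction was dissolved in 0.05 M NaCl. The assay used 0.067 M phosphate pH 6.0 and 2 × 10^-5 M NADPH, and was started with 5 × 10^-4 M D,L-glyceraldehyde (final). NADPH loss was followed at 340 nm for 2 min at 37 °C. Inhibitors were dissolved in minimal 0.1 N NaOH and diluted with water.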

Experiment [2] shares this target. The experiment in a line: Antiallergic agent with Aldose reductase Inhibitory Activity at 10E-6 M concentration. A digest of the protocol: as §1
For experiment [3] the target is unchanged. The experiment in a line: Percent inhibition of rabbit lens aldose reductase in vitro at 10E-4 M concentration. A digest of the protocol:
as §1

For experiment [4], the system named is Aldose reductase (Oryctolagus cuniculus). The experiment in a line: In vitro inhibitory activity towards rabbit lens aldose reductase; Active.

One may read the inhibition as the change of the read-out against control, counted positive when it falls. For `O=C(O)c1ccc2oc3ccc(S(=O)(=O)NCCO)cc3c(=O)c2c1`, the figures for the inhibition in experiment [1], in experiment [2] and in experiment [3] were 38%, 0% and 79%, respectively.
The like results for `O=C(O)c1ccc2oc3ccc(S(=O)(=O)N4CCOCC4)cc3c(=O)c2c1` were, in that order, 6%, 0% and 76%.
For the molecule `O=C(O)c1ccc2oc3ccc(SCCO)cc3c(=O)c2c1`, the inhibition worked out at 65% in experiment [1], 7% in experiment [2] and 93% in experiment [3].
On the same counts, the results for `O=C(O)c1ccc2oc3ccc([S+]([O-])CCO)cc3c(=O)c2c1` (stereo not given) are 50%, 17% and 87%.
On the same counts, the results for `NS(=O)(=O)c1ccc2oc3ccc(C(=O)O)cc3c(=O)c2c1` are 20%, 10% and 70%.
The like results for `CC(C)N(C)S(=O)(=O)c1ccc2oc3ccc(C(=O)O)cc3c(=O)c2c1` were, in that order, 69%, 17% and 89%.
`CNS(=O)(=O)c1ccc2oc3ccc(C(=O)O)cc3c(=O)c2c1`: the inhibition was found to be 40% in experiment [1], 25% in experiment [2] and 75% in experiment [3].
For `COC(C)c1ccc2oc3ccc(C(=O)O)cc3c(=O)c2c1` (stereo not given), the inhibition was 6% in experiment [1], 0% in experiment [2] and 70% in experiment [3].
The like results for `CC(C)NS(=O)(=O)c1ccc2oc3ccc(C(=O)O)cc3c(=O)c2c1` were, in that order, 30%, 0% and 72%.
For `CN(C)S(=O)(=O)c1ccc2oc3ccc(C(=O)O)cc3c(=O)c2c1`, the inhibition in experiment [1] amounted to 87%; in experiment [2], 67%; in experiment [3] it was 94%. In addition, the inhibition entry in experiment [4] is “Active”.
As for `CC(C)CN(C)S(=O)(=O)c1ccc2oc3ccc(C(=O)O)cc3c(=O)c2c1`, the inhibition was 75% in experiment [1], 25% in experiment [2] and 95% in experiment [3].
On the same counts, the results for `O=C(O)c1ccc2oc3ccc(S(=O)(=O)CCO)cc3c(=O)c2c1` are 77%, 50% and 96%.
The like results for `O=C(O)c1ccc2oc3ccc(S(=O)(=O)O)cc3c(=O)c2c1` were, in that order, 43%, 0% and 70%.
Turning to `O=c1c(O)c(-c2ccc(O)c(O)c2)oc2cc(O)cc(O)c12`, the values for the inhibition in experiment [1] and in experiment [2] were 52% and 9%, respectively.
As to `CN(CCO)S(=O)(=O)c1ccc2oc3ccc(C(=O)O)cc3c(=O)c2c1`, the inhibition in experiment [1] was determined as 96%; in experiment [2], 83%; in experiment [3], 100%. Besides, the inhibition entry in experiment [4] was “Active”.
For `COCC[S+]([O-])c1ccc2oc3ccc(C(=O)O)cc3c(=O)c2c1` (stereo not given), the results for the inhibition in experiment [1], in experiment [2] and in experiment [3] were 12%, 4% and 65%, respectively.
On the same counts, the results for `O=C(O)c1ccc2oc3ccc(OCC(O)CO)cc3c(=O)c2c1` (stereo not given) are 46%, 8% and 88%.
With `O=C(O)c1ccc2oc3ccc(S(=O)(=O)N4CCCC4)cc3c(=O)c2c1`, the values for the inhibition in experiment [1], in experiment [2] and in experiment [3] were 46%, 0% and 85%, respectively.
The like results for `C[S+]([O-])c1ccc2oc3ccc(C(=O)O)cc3c(=O)c2c1` (stereo not given) were, in that order, 20%, 0% and 63%.
In the case of `O=C(O)c1ccc2oc3ccc(S(=O)(=O)N(CCO)CCO)cc3c(=O)c2c1`, the results for the inhibition in experiment [1], in experiment [2] and in experiment [3] were 49%, 2% and 89%, respectively.
The like results for `CCN(C)S(=O)(=O)c1ccc2oc3ccc(C(=O)O)cc3c(=O)c2c1` were, in that order, 81%, 23% and 92%.
The like results for `CC(O)c1ccc2oc3ccc(C(=O)O)cc3c(=O)c2c1` (stereo not given) were, in that order, 10%, 10% and 50%.
On the same counts, the results for `O=C(O)c1ccc2oc3ccccc3c(=O)c2c1` are 10%, 0% and 20%.
